Measurements pooled from the literature.
Protocols differ between the studies behind these lines.
Target: Serine/threonine-protein kinase 3 (STK3, Homo sapiens, UniProt Q13188)
Sequence (Q13188 1-491, as in one of the studies): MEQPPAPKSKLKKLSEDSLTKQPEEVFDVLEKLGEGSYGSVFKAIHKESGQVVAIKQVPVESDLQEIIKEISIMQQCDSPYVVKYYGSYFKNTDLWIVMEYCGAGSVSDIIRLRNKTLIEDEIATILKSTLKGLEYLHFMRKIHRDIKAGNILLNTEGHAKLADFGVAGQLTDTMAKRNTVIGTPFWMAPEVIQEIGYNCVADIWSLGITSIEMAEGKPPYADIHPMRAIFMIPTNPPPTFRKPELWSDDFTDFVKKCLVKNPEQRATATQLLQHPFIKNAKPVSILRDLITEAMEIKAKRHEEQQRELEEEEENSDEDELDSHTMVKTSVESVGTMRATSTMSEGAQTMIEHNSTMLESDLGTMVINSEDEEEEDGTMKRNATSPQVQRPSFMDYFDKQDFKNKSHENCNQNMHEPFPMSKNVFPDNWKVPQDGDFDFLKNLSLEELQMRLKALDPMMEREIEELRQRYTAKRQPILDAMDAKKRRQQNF

CC1(C)NC(=O)c2[nH]c3c(Cl)c(Cl)ccc3c2C1C#N (centres unmarked) — ΔTm (thermal stability, DSF; 10 µM): 0.2 °C
O=C1Nc2ccc(Cl)cc2C1=Cc1cc(Cl)c(O)c(Cl)c1 — remaining signal (cell-free assay; 0.5 µM): 31.6%
Nc1nc(Nc2ccccc2)sc1C(=O)c1c(F)cccc1F — remaining activity (enzyme activity, inhibitor; 10 µM): 40%
COc1cc2c(N3CCN(C(=O)Nc4ccc(OC(C)C)cc4)CC3)ncnc2cc1OCCCN1CCCCC1 — remaining signal (cell-free assay; 0.5 µM): 94.7%
NS(=O)(=O)c1cc(NC(=O)C2(c3ccccc3Cl)CC2)ccc1Oc1cccc(Cl)c1 — remaining binding (cell-free assay, competition with immobilised ligand; 1 µM): 94%
CNC(=O)c1cc(Oc2ccc(NC(=O)Nc3ccc(Cl)c(C(F)(F)F)c3)cc2)ccn1 — inhibition (cell-free assay, inhibitor; 0.3 µM): 7%
COc1cc(Cl)c(C(=O)N[C@@H](CN[C@H]2CC[C@@H](N)CC2)Cc2ccc(C#N)cc2)cc1-c1ccc(CN[C@H](C)c2ccc(C)cc2)o1 — remaining activity (enzyme activity, inhibitor; 1 µM): 97%
O=C(Nc1cnn(-c2csc(C(=O)NC3COC3)c2)c1)Nc1ccccc1Cl — remaining activity (enzyme activity, inhibitor; 5 µM): 120%
CCOC(=O)c1cc2cc(-c3cc(C(=O)NCc4ccc(C(=O)O)cc4)nn3C)ccc2[nH]1 — remaining binding (cell-free assay, competition with immobilised ligand; 0.1 µM): 96%
CCN(CC)c1ccc(C2=NNC(=O)CC2C)cc1[N+](=O)[O-] (centres unmarked) — remaining activity (enzyme activity, inhibitor; 10 µM): 87%
Cn1c2c(Cl)c(Cl)ccc2c2cc(N)[nH]c(=O)c21 — ΔTm (thermal stability, DSF; 10 µM): 2.2 °C
Oc1cccc(-c2nc(N3CCOCC3)c3oc4ncccc4c3n2)c1 — remaining activity (enzyme activity, inhibitor; 10 µM): 115%
CCN1CCN(Cc2ccc(NC(=O)c3ccc(C)c(Oc4ccnc5[nH]ccc45)c3)cc2C(F)(F)F)CC1 — inhibition (target engagement in cells, inhibitor, chemoproteomics; Huh-7; 10 µM): -56.5%
CNCc1ccc(-c2cc(-c3nc(-c4ccc(S(=O)(=O)C(C)C)cc4)cnc3N)on2)cc1 — inhibition (enzyme activity, inhibitor; 2 µM): 43%
CC(=O)C1=C(C)N(c2cccc(C(F)(F)F)c2)C(=O)N[C@@H]1c1ccc(C#N)nc1 — remaining binding (cell-free assay, competition with immobilised ligand; 1 µM): 93.1%
Cc1ccc(Nc2nccc(N(C)c3ccc4c(C)n(C)nc4c3)n2)cc1S(N)(=O)=O — inhibition (cell-free assay, inhibitor; 10 µM): 4%
CC1=C(C#N)C(c2ccc3c(c2)c(NC(=O)c2ccccc2C)nn3C)C(C#N)=C(C)N1 — remaining binding (cell-free assay, competition with immobilised ligand; 1 µM): 100%
FC(F)(F)Oc1cccc(-c2cnc3ccc(-c4ccncc4)nn23)c1 — activity vs control (enzyme activity, inhibitor, radiometric; 5 µM): 71%
Cc1cnc(NC2CCOCC2)nc1-n1cnc(C(=O)NC(CN)c2cc(F)cc(Cl)c2)c1 (centres unmarked) — remaining activity (enzyme activity, inhibitor, radiometric; 1 µM): 108%
CN1CCC2(CC1)NC(=O)c1c(c3ccc(Cl)c(Cl)c3n1C)C2C#N (racemic) — ΔTm (thermal stability, DSF; 10 µM): -0.2 °C
COc1cc(Nc2cnc(C#N)c(O[C@H](C)CN(C)C)n2)ncc1-c1cnn(C)c1 — remaining activity (enzyme activity, inhibitor, radiometric; 10 µM): 30%
COc1cc2ncnc(Nc3ccc(Oc4ccccc4)cc3C)c2cc1OC — inhibition (enzyme activity, inhibitor; 1 µM): -4%
CN(C)S(=O)(=O)c1ccc2c(c1)/C(=C/c1cc3c([nH]1)CCCC3)C(=O)N2 — remaining signal (cell-free assay; 0.5 µM): 24.3%
CC(C)(O)[C@H]1CC[C@H](Nc2ccc3ncc(-c4cccc(C(F)(F)F)c4)n3n2)CC1 — remaining activity (enzyme activity, inhibitor; 1 µM): 73.9%
Cc1sc(C(=O)NC2COC2)cc1-n1cc(NC(=O)Nc2c(F)cccc2Cl)cn1 — remaining activity (enzyme activity, inhibitor; 10 µM): 93.9%
CO[C@@H](C)c1c(Nc2ccc([C@H](N(C)C(=O)C3CCS(=O)(=O)CC3)C(F)(F)F)cc2)cnc2cc(Cl)nn12 — remaining binding (cell-free assay, competition with immobilised ligand; 1 µM): 92%
CC(C)(C)c1nc2c(s1)c1nc(N)ncc1c1ccc(NS(=O)(=O)c3c(F)cccc3F)c(F)c12 — remaining activity (enzyme activity, inhibitor, radiometric; 1 µM): 89%
O=C1NC(=O)c2cc(Nc3ccc(F)cc3)c(Nc3ccc(F)cc3)cc21 — remaining signal (cell-free assay; 0.5 µM): 90.7%
Cc1cc(NC(=O)c2cccc3cc(-c4cccc5[nH]nc(N)c45)ccc23)ccc1F — activity vs control (enzyme activity, inhibitor; 0.1 µM): 98%
Cn1c2c(c3ccccc31)C(C#N)C(C)(C)NC2=O (centres unmarked) — ΔTm (thermal stability, DSF; 10 µM): -0.5 °C
CC/C(=N\NC(=O)NCc1cccc(O)c1)c1ccc(O)c(C)c1O — inhibition (enzyme activity, inhibitor; 0.1 µM): -0.5%
CN(C)C(=O)Cn1cc(-c2nc(C3(c4ccc(-c5cnc(N)nc5)cc4)CC3)no2)cn1 — remaining binding (cell-free assay, competition with immobilised ligand; 1 µM): 100%
CN1CC(Oc2cnc(C#N)cc2-c2ccn3nc(NC(=O)C4CC4)cc3c2)C1 — inhibition (enzyme activity, inhibitor; 1 µM): 4%
Nc1ncnc2occ(-c3ccc(NC(=O)Nc4cc(C(F)(F)F)ccc4F)cc3)c12 — remaining signal (cell-free assay, inhibitor; 20 µM): 6.6%
Cc1c(NC(=O)c2cc(C(N)=O)nc3cc(F)ccc23)c(C(F)(F)F)nn1Cc1ccc(C(C)(C)C)cc1 — remaining binding (cell-free assay, competition with immobilised ligand; 1 µM): 90%
Cn1c2c(c3ccc(Cl)c(Cl)c31)C(C#N)C(C)(C)NC2=O (centres unmarked) — ΔTm (thermal stability, DSF; 10 µM): 0.4 °C
O=C(N[C@H]1CCCCC/C=C\C2C[C@@]2(C(=O)O)NC(=O)[C@@H]2C[C@@H](Oc3ccncc3)CN2C1=O)OC1CCCC1 (some centres unmarked) — remaining binding (binding, competition with immobilised ligand; 1 µM): 76%
Cn1c2c(c3ccc(Cl)c(Cl)c31)C(C#N)C1(CCCC1)NC2=O (centres unmarked) — ΔTm (thermal stability, DSF; 10 µM): 0.4 °C
